Bioassay records: PubChem, Broad Institute
Xi reactivation: reactivates the inactive X chromosome in mouse fibroblasts | XiGFP mouse fibroblasts, % GFP-positive cells imaging, 3 d; cells co-treated with 5-aza-dC sensitizer; scaled so ellipticine positive control = 100% | actives 0.055% (n = 360,000) | AID 743238 | activation, % at 7.58 µM;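 active means mean normalized replicate activation at least 10% and every replicate at or above 10%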;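 further: 0% = median of on-plate neutral control wells and 100% = ellipticine 6 µM median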
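Schedule: 3 d treatment, 15 min room-temperature fixation; system: 68-5-11 XiGFP fibroblast line; buffer or medium: DMEM plus 5-aza-dC sensitizer; control set: ellipticine 6 µM positive control; compound: one concentration, pinned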
E-selectin induc: induces E-selectin expression in human endothelial cells; P16581; HUVEC E-selectin immunofluorescence imaging; normalized: neutral wells 0, TNF-alpha wells 100; activation, % at 7.58 µM; actives 0.37% (n = 260,000); AID 686992;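 active means mean E-selectin-positive cell signal at least 10% of the positive control, reached in at least 60% of replicates, without over 20% cell loss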
Target sequence (P16581 whole entry, looked up): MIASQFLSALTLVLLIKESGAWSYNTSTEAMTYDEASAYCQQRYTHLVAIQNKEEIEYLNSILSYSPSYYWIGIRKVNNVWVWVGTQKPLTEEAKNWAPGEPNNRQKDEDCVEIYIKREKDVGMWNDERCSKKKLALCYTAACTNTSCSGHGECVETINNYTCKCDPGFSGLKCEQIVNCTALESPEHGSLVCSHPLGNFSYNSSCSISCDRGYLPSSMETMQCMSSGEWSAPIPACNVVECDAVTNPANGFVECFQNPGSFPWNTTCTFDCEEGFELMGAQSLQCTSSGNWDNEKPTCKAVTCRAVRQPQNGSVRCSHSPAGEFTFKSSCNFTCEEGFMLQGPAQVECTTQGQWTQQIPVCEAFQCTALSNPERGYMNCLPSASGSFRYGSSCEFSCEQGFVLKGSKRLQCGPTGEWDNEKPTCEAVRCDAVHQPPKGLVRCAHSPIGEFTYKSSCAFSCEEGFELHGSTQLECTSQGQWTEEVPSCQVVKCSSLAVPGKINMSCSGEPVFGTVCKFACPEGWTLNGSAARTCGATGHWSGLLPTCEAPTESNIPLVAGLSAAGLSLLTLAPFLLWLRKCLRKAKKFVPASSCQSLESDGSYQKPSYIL
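System: HUVEC / Compound: single concentration / Signal: immunofluorescence imaging / Read-out: percent E-selectin-positive cells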
The depositor's hits bear a star. The full list was thinned out, with hits kept by preference.

How did Cc1ccnc(NC(NC(=O)C(C)C)(C(F)(F)F)C(F)(F)F)c1 do in these assays?
Xi reactivation: 0.9; E-selectin induc: 136.3*

Results for C[C@H](CO)N1C[C@H](C)[C@@H](CN(C)CC2CC2)Oc2c(NC(=O)CCC(F)(F)F)cccc2C1=O ?
Xi reactivation: 0.1

How did C[C@@H]1CN([C@@H](C)CO)C(=O)c2cccc(NS(C)(=O)=O)c2O[C@@H]1CN(C)Cc1ccncc1 do in these assays?
Xi reactivation: 0.4; E-selectin induc: -3.2

What do the screens show for `O=[N+]([O-])c1ccc(C[n+]2ccc(Cc3ccccc3)cc2)cc1`?
Xi reactivation: 7.1

Results for CCCC#Cc1cnc2c(c1)C(=O)N([C@H](C)CO)C[C@H](C)[C@@H](CN(C)C(=O)Cc1ccncc1)O2 ?
Xi reactivation: 0.2; E-selectin induc: 0.0

What do the screens show for `COc1ccc(C(=O)Nc2cnc(NC(=O)c3cccs3)cc2C)cc1`?
Xi reactivation: 0.4; E-selectin induc: 33.3*

Results for CCN1CCN(c2cc(C)c3cc(NC(=O)c4cccc(OC)c4)ccc3n2)CC1 ?
Xi reactivation: 0.3; E-selectin induc: 0.1

Results for C[C@H](CO)N1C[C@H](C)[C@@H](CN(C)C(=O)c2ccccc2)Oc2ncc(-c3ccc(C#N)cc3)cc2C1=O ?
Xi reactivation: 0.3; E-selectin induc: 0.1

What do the screens show for `Cc1ccc(C(=O)N(Cc2nnc(-c3ccc(Cl)cc3)o2)C2CC2)o1`?
Xi reactivation: 0.0; E-selectin induc: 59.2*

What do the screens show for `Cc1ccc(S(=O)(=O)NNC(=O)c2cccc(O)c2)cc1`?
Xi reactivation: 0.0; E-selectin induc: 72.6*

What do the screens show for `COc1ccc(C(=O)Nc2cc(C)c(NC(=O)c3ccccn3)cn2)cc1`?
Xi reactivation: 0.1

What do the screens show for `NS(=O)(=O)c1cccc(NC(=O)COC(=O)Cc2ccc(S(=O)(=O)N3CCOCC3)s2)c1`?
Xi reactivation: 139.9*

How did Cc1cc(C(=O)Nc2ccc3c(c2)C(=O)N(C)[C@H]2CC[C@@H](CC(=O)N[C@H](C)c4ccccc4)O[C@@H]2CO3)no1 do in these assays?
Xi reactivation: 0.1; E-selectin induc: 0.0

Results for C[C@@H]1CN([C@@H](C)CO)S(=O)(=O)c2ccc(C#C[C@@H](C)O)cc2O[C@H]1CN(C)Cc1ccccn1 ?
Xi reactivation: -1.1; E-selectin induc: 0.3

Results for CC(C)NC(=O)N(C)C[C@@H]1Oc2ccc(N)cc2C(=O)N(C)C[C@@H]1C ?
Xi reactivation: 0.2

Results for O=C(C[C@H]1CC[C@H]2[C@@H](COC[C@@H](O)CN2CC2CC2)O1)NCC1CC1 ?
Xi reactivation: 0.0; E-selectin induc: 0.0

What do the screens show for `CC(C)NC(=O)N(C)C[C@@H]1Oc2ccc(NC(=O)Cc3cn(C)c4ccccc34)cc2C(=O)N([C@H](C)CO)C[C@H]1C`?
Xi reactivation: 0.2; E-selectin induc: 48.6*

What do the screens show for `COCC(=O)Nc1ccc2c(c1)OC[C@@H](C)N(C(=O)C1CCCC1)C[C@@H](C)[C@@H](OC)CN(C)C2=O`?
Xi reactivation: 0.2; E-selectin induc: -0.1

What do the screens show for `C[C@H]1CN([C@@H](C)CO)C(=O)Cc2cc(NC(=O)Nc3ccc4c(c3)OCO4)ccc2O[C@@H]1CN(C)C(=O)Nc1ccc2c(c1)OCO2`?
Xi reactivation: 0.0; E-selectin induc: 0.6

How did C[C@@H]1CN([C@@H](C)CO)C(=O)c2cccc(NS(=O)(=O)c3ccc(F)cc3)c2O[C@H]1CN(C)Cc1ccc(C(=O)O)cc1 do in these assays?
Xi reactivation: -0.9; E-selectin induc: 65.6*

What do the screens show for `C[C@H](CO)N1C[C@H](C)[C@@H](CN(C)S(=O)(=O)c2cccs2)Oc2c(NS(=O)(=O)c3ccc(F)cc3)cccc2C1=O`?
Xi reactivation: -0.9; E-selectin induc: -3.5

Results for O=C(N[C@H]1CC[C@@H](CCNC(=O)C2CC2)O[C@@H]1CO)c1ccncc1 ?
Xi reactivation: 0.3; E-selectin induc: 0.5

What do the screens show for `Cc1ccc2nc(=O)c(NNc3ccccc3)cnc2c1`?
Xi reactivation: -0.1; E-selectin induc: 178.0*

Results for O=S(=O)(c1ccccc1)N1CC[C@@H]2[C@H](CO)Nc3ccc(Br)cc3[C@@H]21 ?
Xi reactivation: 0.2; E-selectin induc: -0.1

What do the screens show for `COc1cccc(S(=O)(=O)Nc2ccc3c(c2)C(=O)N(C)[C@H]2CC[C@H](CC(=O)Nc4cc(F)ccc4F)O[C@@H]2CO3)c1`?
Xi reactivation: 0.0

How did C[C@H](CO)N1C[C@H](C)[C@@H](CN(C)S(=O)(=O)c2cccs2)Oc2ccc(NC(=O)Nc3ccc(F)cc3)cc2C1=O do in these assays?
Xi reactivation: -0.1; E-selectin induc: -6.4

How did COc1ccc2c3c(n(C)c2c1)[C@H](CO)N(CC1CCOCC1)CC31CCN(Cc2nccs2)CC1 do in these assays?
Xi reactivation: 0.0; E-selectin induc: -0.2

How did C[C@@H]1CN([C@H](C)CO)C(=O)c2cccc(NS(C)(=O)=O)c2O[C@@H]1CN(C)Cc1ccncc1 do in these assays?
Xi reactivation: -0.1; E-selectin induc: 262.0*

How did O=C(C[C@@H]1CC[C@H]2[C@@H](COC[C@H](O)CN2C(=O)Nc2cccc(Cl)c2)O1)N1CCCCC1 do in these assays?
Xi reactivation: -0.1; E-selectin induc: 0.1

Results for O=C(Cc1ccncc1)NCC[C@@H]1CC[C@@H](NC(=O)C2CCC2)[C@H](CO)O1 ?
Xi reactivation: 1.9; E-selectin induc: -0.1

How did O=C(N[C@H]1CC[C@@H](CCNS(=O)(=O)c2ccc(F)cc2)O[C@@H]1CO)C1CCOCC1 do in these assays?
Xi reactivation: 0.4; E-selectin induc: -2.0

Results for O=S(=O)(CCN1CCOCC1)c1ccc(Cl)cc1 ?
Xi reactivation: 0.0; E-selectin induc: -0.1

What do the screens show for `O=C(C1CCCC1)N1[C@@H]2CN(S(=O)(=O)c3ccc(F)cc3)c3ccccc3[C@@H]2[C@@H]1CO`?
Xi reactivation: 0.0; E-selectin induc: 0.0

How did Cc1cccc(C)c1NC(=O)CCCN1C(=O)C(c2ccccc2)Oc2cccnc21 (stereo not drawn) do in these assays?
Xi reactivation: 0.0

How did Cc1nc2ccccc2nc(=O)c1NNc1ccccc1 do in these assays?
Xi reactivation: 0.4

What do the screens show for `COc1cc(/C=N/NC(=O)c2ccc(COc3ccccc3Cl)o2)cc(Br)c1O`?
Xi reactivation: 0.1

How did C[C@H](CO)N1C[C@H](C)[C@@H](CN(C)C(=O)c2ccccc2)OCCCC[C@H](C)Oc2ccc(NC(=O)Nc3cccc4ccccc34)cc2C1=O do in these assays?
Xi reactivation: -0.1; E-selectin induc: 0.3

What do the screens show for `Cn1c(=O)c([N+](=O)[O-])c(NCC(O)c2ccccc2)c2ccccc21` (stereo not drawn)?
Xi reactivation: 0.0

How did CC(O)C(=O)N/N=C/c1ccccc1C(=O)O (stereo not drawn) do in these assays?
Xi reactivation: 0.0; E-selectin induc: 375.0*
